TAG inh: triacylglycerol accumulation inhibition; AID 651582; 230,000 compounds, 0.66% hits; inhibition, % at 12.5 µM; H9c2 cells, Nile Red lipid (TAG) fluorescence; cells loaded with 200 µM oleic acid;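 active = pattern-corrected inhibition of lipid staining of at least 50% with the nuclear-stain viability signal not falling by more than 50%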;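 note: 0% = DMSO wells and 100% = triacsin C control wells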
Gli-Sufu block: Gli-Sufu pathway antagonism. AID 588413. inhibition, % at 5 µM. Sufu-KO-LIGHT fibroblasts, Gli luciferase reporter luminescence. 340,000 compounds, 0.74% hits;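 active = inhibition above about 55%, limit read from the data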;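 note: 0% = DMSO-treated cells and 100% = wells with medium but no cells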
Jurkat NFkB inh: lowers PMA/ionomycin-induced NF-kB signal in Jurkat cells. PMA/ionomycin-induced NF-kB luciferase reporter, luminescence. inhibition, % at 4 µM. 330,000 compounds, 0.53% hits; in the data active = inhibition above about 50%
697 NFkB inh: inhibitors of the PMA/ionomycin-induced NF-kB reporter in 697 B cells; 697 B-cell NF-kB luciferase reporter, 16 h; inhibition, % at 4 µM; 330,000 compounds, 0.33% hits; AID 435022; in the data active = inhibition above about 35%
iPSC survival up: enhancers of human iPSC single-cell survival; hiPSC single-cell survival, ATPlite luminescence; 100% = ROCK inhibitor wells, 0% = DMSO; survival enhancement, % at 20 µM; 360,000 compounds, 0.044% hits; AID 602274; in the data active = survival enhancement above about 18%;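 note: cells exposed to compounds for 16 hours before the ATP read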
Hep lipid drop: hepatic lipid droplet formation modulation. AML12 mouse hepatocytes, oleate lipid droplets, BODIPY imaging. inhibition, % at 6.5 µM. 240,000 compounds, 0.4% hits;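 active = lipid droplet intensity inhibited by at least 50%, with more than 500 cells counted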
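Assay system: AML12 hepatocytes (mouse) / Also added: 100 µM oleic acid challenge / Times: overnight treatment with compound plus oleate / Detection: high-content imaging of BODIPY-stained droplets and DAPI nuclei / Evaluation: % inhibition of lipid droplet signal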
697 NFkB conf: lowers PMA/ionomycin-induced NF-kB signal in 697 B cells | 697 B-cell NF-kB luciferase, 16 h | 2,000 compounds, 35% hits | inhibition, % at 4 µM | AID 449746 | shares compounds with 697 NFkB inh; in the data active = inhibition mostly above about 28%, no sharp cut-off; inactive = mostly below about 22%
* hit, by the source's call; i = inactive; nt = not tested or not shown. This is a sample that favours compounds with a hit; in the whole collection about 1.8% have one here.

SMILES	TAG inh	Gli-Sufu block	Jurkat NFkB inh	697 NFkB inh	iPSC survival up	Hep lipid drop	697 NFkB conf
CC1CC(C)CN(c2ccc(C(=O)NCc3ccc4c(c3)OCO4)cc2[N+](=O)[O-])C1 (stereo not drawn)	nt	10	7	-4	4	24	nt
COc1cc2c(cc1OC)C(COc1ccccc1OC)N(C(C)=O)CC2 (stereo not drawn)	nt	0	2	-13	-1	2	nt
CC(O)(c1cccnc1)c1nc(/C=C/c2ccccc2)cs1 (stereo not drawn)	-39	nt	nt	nt	0	nt	nt
CCCCCCCCNC(=O)c1ccc(C)cc1	nt	nt	-25	80*	nt	-2	-8
Cc1ccc(CNC(=O)CN2C(=O)CSc3ccc(S(=O)(=O)N4CCCCC4)cc32)cc1	nt	-2	-12	-19	1	-23	nt
COC(=O)c1ccc(/C=N/Nc2nc(C)c(C)s2)cc1	9	-57	-138	-196	0	-7	nt
O=C(O)c1ccccc1N=Cc1c(O)n(-c2nccs2)c(=O)c2ccccc12	6	0	19	42*	1	14	12
Cc1c(CCC(=O)N2CCC(C(=O)O)CC2)c(=O)oc2cc3oc4c(c3cc12)CCCC4	nt	6	0	49*	0	-13	47*
CCn1c(SCC(=O)NNC(=O)c2ccccc2)nnc1-c1ccncc1	nt	2	6	42*	0	-12	-2
COc1ccc(N2C(=O)c3ccc(C(=O)Nc4cc(OC)ccc4OC)cc3C2=O)cc1	nt	nt	-15	-17	0	-19	nt
Brc1ccc(/C=N/Nc2ccc3ccccc3n2)cc1	nt	-68	-76	-93	-1	nt	nt
COc1cccc(CCNC(=O)CCCC(=O)c2ccccc2)c1	nt	-1	-17	9	0	nt	nt
CCOC(=O)c1ccc(N2CCN(c3ccc(F)cc3)CC2)c(NC(=O)Nc2cccc(OC)c2)c1	nt	17	6	-16	0	3	nt
CC(=O)/C(C#N)=C1\NC(=O)C(Cc2ccc(C)c(Cl)c2)S1 (stereo not drawn)	0	7	3	i	0	-4	-492
Cc1ccc(C(=O)NCCC(=O)N2CCC3(CC2)NCCc2[nH]cnc23)cc1C	nt	4	7	0	0	21	nt
Cc1cc(C)n2c(=O)c3ccc(Cl)cc3nc2c1C#N	7	-7	-11	0	-2	2	nt
Cn1c(SCC(=O)Nc2cc(Cl)cc(Cl)c2)nnc1-c1ccc2nonc2c1	14	-2	6	38*	0	-1	26
CCSc1ccc(-c2ccc(C)cc2)nn1	1	-116	nt	nt	-1	12	nt
COc1cc(C(=O)NNC(=O)c2ccc(F)cc2)ccc1OCC(=O)N1CCOCC1	-5	-4	-9	2	0	nt	nt
COc1ccc(C(=O)Nc2cc3c(cc2OC)CCCC3)cc1Br	46	17	-1	-19	-1	nt	nt
O=C(CCCN1C(=O)/C(=C/c2ccccc2Cl)SC1=S)NNC(=O)c1ccc(Cl)cc1Cl	-8	26	27	60*	0	-4	39*
Cn1nc(-c2ccc(Cl)cc2)c2cc(C(=O)N3CCCC3)sc21	17	-2	9	56*	2	nt	43*
O=C(Nc1ccccc1C(=O)NCCCN1CCOCC1)c1ccc(F)cc1	2	4	7	-11	-1	4	nt
Cc1ccc(-c2nc3nc4ccccc4nc3n2Cc2ccco2)cc1	8	-9	-48	-257	-1	-2	-250
NC(=O)C1CCN(C(=O)COc2ccc3ccccc3c2Br)CC1	1	4	9	57*	0	-18	60*
SMILES	TAG inh	Gli-Sufu block	Jurkat NFkB inh	697 NFkB inh	iPSC survival up	Hep lipid drop	697 NFkB conf
COC(=O)N1CCCCC1c1cc(C(=O)Nc2ccc(OC)cc2C)no1 (stereo not drawn)	-6	nt	nt	nt	6	nt	nt
Cc1c(OCc2ccc(C(=O)O)cc2)ccc2c(-c3ccccc3)cc(=O)oc12	7	3	5	37*	3	11	7
Cc1ccc(C(=O)Nc2ncc3c(Cl)cccc3n2)cc1	-3	-88	-77	-256	-5	nt	-263
CCCC(=O)Nc1nc2ccc(OC)cc2s1	20	-73	-75	-113	0	9	nt
O=C(CCC(=O)N1CCOc2ccccc21)Nc1ccccc1Br	4	-15	1	-11	0	-35	nt
CC(=O)Nc1ccc2c(c1)nc1n2CCSC1	nt	-3	0	6	2	25	nt
Cn1ccnc1/C(=N\NC(=O)c1ccccc1)c1cccc([N+](=O)[O-])c1	8	-10	-13	15	1	-14	nt
CCN(CC(=O)Nc1ccccc1C(F)(F)F)C(=O)Cc1ccccc1	nt	4	8	0	0	-29	nt
COc1ccc(C(CC(=O)c2ccccc2)CC(=O)c2ccccc2)cc1	-25	-7	-7	10	0	-19	nt
CC(=O)Nc1ccc(S(=O)(=O)Nc2ccc(Cc3ccncc3)cc2)cc1	nt	45	3	-9	0	-11	nt
O=Cc1cn(-c2ccccc2)nc1-c1ccc2c(c1)OCCO2	9	-21	-120	-149	0	27	nt
OC(CN1CC=C(/C=C/c2ccc(Br)cc2)CC1)c1ccccc1 (stereo not drawn)	1	32	16	3	0	-9	nt
CN(C)c1ccc(/C=C/c2cc[n+]([O-])cc2)cc1	nt	nt	-18	-20	nt	nt	nt
Cc1ccccc1NC(=O)c1ccc(N/N=C/c2ccccc2O)c([N+](=O)[O-])c1	17	21	28	2	-1	nt	nt
COc1cc(Cl)c(C)cc1NC(=O)c1ccc(S(C)(=O)=O)cc1	19	0	8	3	-1	7	nt
CN(C)c1ccc(/C=C(\C#N)c2ccccn2)cc1	-14	-36	-48	-345	-4	0	-389
CC(C)(CNC(=O)c1cccs1)N1CCOCC1	-15	4	-8	14	0	nt	nt
O=C(CSc1n[nH]c(-c2ccccn2)n1)Nc1cccc(Cl)c1	12	-3	-1	9	0	-2	nt
COC(=O)c1c(NC(=O)c2ccco2)sc2c1CCN(C(C)=O)C2	nt	-7	-7	38*	0	1	9
Cn1c(=O)c2c(nc(NCCc3ccccc3)n2Cc2ccc(F)cc2)n(C)c1=O	4	26	-2	3	0	-7	nt
COc1ccc(C(=O)N/N=C/c2cc(Br)ccc2O)cc1OC	56*	19	33	37*	0	-42	15
CCOC(=O)C(=CNc1cccnc1Oc1ccc(C)c2c1CCC2)C(=O)OCC	-16	6	30	8	0	7	nt
